NR2E3 ag-1 = NR2E3 (human) agonism; GST-NR2E3/biotin-RetCOR TR-FRET, 1536-well; inhibition of corepressor binding, % at 4.78 µM; 320,000 compounds, 0.12% hits;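 active = percent inhibition above the cutoff of mean plus 3 SD of all tested compounds, set per screening campaign, cut at about 20% in these data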;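 also: 0% = DMSO wells and 100% = biotin wells as full block of FRET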
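System: GST-NR2E3 and biotin-RetCOR proteins; probe or stimulus: 7 nM biotin-RetCOR; doses: compound at 4.8 µM, single dose; schedule: Compound–protein incubation for 5 h at 4 °C; detection: time-resolved FRET; read-out: percent inhibition; controls: biotin wells as high control, 0.6% DMSO wells as low control; format: 1536-well plates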
CHT PAM = allosterically activates the human high affinity choline transporter; 310,000 compounds, 0.49% hits; Q9GZV3; CHT-expressing cells, membrane potential dye, choline EC20; stronger effect = higher value; LV-AA mutant CHT in HEK293 cells; B-score at 10 µM;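 active = initial fluorescence not abnormally high and integrated response B-score, plate-corrected, over 3 SD above library mean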
Target sequence (Q9GZV3 whole entry, looked up): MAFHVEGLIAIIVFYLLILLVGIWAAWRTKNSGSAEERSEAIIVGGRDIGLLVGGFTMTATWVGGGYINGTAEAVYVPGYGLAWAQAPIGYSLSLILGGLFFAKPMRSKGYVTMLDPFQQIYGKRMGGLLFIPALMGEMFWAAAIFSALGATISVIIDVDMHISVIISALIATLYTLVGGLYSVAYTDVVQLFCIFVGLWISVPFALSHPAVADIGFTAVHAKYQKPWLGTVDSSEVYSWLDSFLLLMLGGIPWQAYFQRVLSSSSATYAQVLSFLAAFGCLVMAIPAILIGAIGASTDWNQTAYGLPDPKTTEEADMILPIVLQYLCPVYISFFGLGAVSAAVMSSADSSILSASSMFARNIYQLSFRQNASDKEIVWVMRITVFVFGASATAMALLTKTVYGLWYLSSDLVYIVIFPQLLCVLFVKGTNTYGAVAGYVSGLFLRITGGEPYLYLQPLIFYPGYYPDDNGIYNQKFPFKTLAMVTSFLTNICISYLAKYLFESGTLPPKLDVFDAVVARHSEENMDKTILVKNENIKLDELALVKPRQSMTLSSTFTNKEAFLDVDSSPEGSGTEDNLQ
COUP-TFII inh = inhibitors of human COUP-TFII (NR2F2). HEK293T NGFI-A luciferase reporter, luminescence. inhibition, % at 8.6 µM. 370,000 compounds, 0.7% hits. AID 686940;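 active = inhibition above a per-plate cutoff, mean inhibition of test wells between control levels plus 3 SD, cut at about 38% in these data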;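 also: cells cotransfected with COUP-TFII expression vector driving the NGFI-A reporter; 0% = median of COUP-TF2 test wells and 100% = reporter-only cells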
CHT inh = inhibits the human high affinity choline transporter; Q9GZV3; CHT-expressing cells, membrane potential dye, choline response; stronger effect = lower value; B-score at 10 µM; 310,000 compounds, 0.86% hits; AID 488975;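 active = B-score over 3 SD under the library average, and starting fluorescence ratio not unusually high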;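 also: choline stimulus applied at its EC90 after an EC20 pre-addition; B-score computed on integrated fluorescence ratio after choline addition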
NR2E3 ag-2 = agonists of human NR2E3 nuclear receptor; CHO-S Gal4-NCOR/VP16-NR2E3 two-hybrid, luciferase; Q9Y5X4; inhibition of corepressor binding, % at 3.98 µM; AID 602229; 360,000 compounds, 0.35% hits;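 active = inhibition above the mean of all tested compounds plus 3 SD, cut at about 70% in these data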;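 also: 0% = DMSO with NR2E3 transfected cells and 100% = cells lacking NR2E3 construct; higher means lower luciferase signal from less NR2E3 corepressor binding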
GalR3 antagonist = antagonists of human GalR3 | HEK293 GalR3-CNG cAMP membrane potential fluorescence; galR3 body fused to GalR1 C-terminus | 360,000 compounds, 0.44% hits | inhibition, % at 3 µM;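 active = inhibition above the screen-wide average plus 3 SD, cut at about 13% in these data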;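 also: forskolin and galanin both at EC90 stimulate the cells; cAMP rise reported by CNG channel membrane potential dye signal; 0% = forskolin plus galanin with DMSO and 100% = forskolin alone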
VP16 Luc counter = counter-screen for COUP-TFII antagonists: inhibitors of VP16; shares compounds with COUP-TFII inh; 2,500 compounds, 25% hits; inhibition, % at 8.5 µM; HEK293 Gal4-VP16 luciferase reporter, luminescence; in the data active = inhibition above about 13%
NR2F2 inh conf = confirmation of human COUP-TFII (NR2F2) inhibitors; inhibition, % at 8.5 µM; shares compounds with COUP-TFII inh; HEK293 NGFI-A luciferase reporter, luminescence; 2,500 compounds, 45% hits;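 active = mean inhibition over three repeats above a set limit taken from the earlier primary screen, cut at about 38% in these data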;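 also: 100% = cells given the luciferase reporter alone without the COUP-TF2 vector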
* = called active by the depositor; i = inactive; / = not tested or not shown. Shown are actives, neighbours in structure and some others; about 2.3% of the full set was active somewhere.

SMILES | NR2E3 ag-1 | CHT PAM | COUP-TFII inh | CHT inh | NR2E3 ag-2 | GalR3 antagonist | VP16 Luc counter | NR2F2 inh conf
Cc1ccc2c(c1)C(CS(=O)(=O)NC1CCCC1)NC2 (stereo not given) | / | / | 4 | / | / | / | / | /
COc1ccccc1NS(=O)(=O)c1cccc(C(=O)NC2CCN(Cc3ccccc3)CC2)c1 | 1 | i | / | i | 35 | / | / | /
COc1ccc(/C=C/C(=O)Nc2ccc(C)c(S(=O)(=O)N3CCOCC3)c2)cc1 | / | / | 68* | / | 8 | -3 | -20 | 25
COc1cc2c(cc1OC)C(c1ccc(-c3ccc(Cl)c(Cl)c3)o1)=NCC2 | 0 | i | 51* | i | 22 | -1 | 9 | 46*
CC(=O)N[C@@H](C)c1nc2ccccc2n1CCCN1CCN(c2nc(-c3ccc(C)cc3)cs2)CC1 | 3 | i | 62* | i | 37 | -9 | -11 | 48*
COc1ccc(N2CCN(C(=O)CCCCCn3c(=S)[nH]c4ccc(N5CCOCC5)cc4c3=O)CC2)cc1 | / | / | 42* | / | -25 | -4 | 6 | 23
COc1ccc(OC)c(CN2C(=O)CCCCC2(C)c2nnnn2C2CCCC2)c1 (stereo not given) | / | / | 7 | / | / | / | / | /
Nc1ncnc2c1ncn2C1O[C@H](CO)[C@@H](O)[C@@H]1O (stereo not given in full) | 3 | i | 2 | i | 14 | -1 | / | /
N#CCSc1nnc(-c2sc3ccccc3c2Cl)o1 | -2 | i | 53* | i | -9 | -5 | 5 | 44*
CC(C)(C)c1ccc(CNc2nc(-c3ccccn3)nnc2-c2ccccc2)cc1 | / | / | 49* | / | / | / | 9 | 16
CN(Cc1ccccc1)S(=O)(=O)c1cccc(C(=O)OCc2ccccc2)c1 | / | / | -20 | / | / | / | / | /
Cc1ccc(C(=O)O)cc1NC(=S)NC(=O)Cc1ccccc1 | -1 | i | -9 | i | 19 | -3 | / | /
COc1ccc(C#CCN(C)/C(N)=N/C(=O)OCc2ccccc2)cc1 | / | / | 17 | / | / | / | / | /
Cc1ccc(C(=O)Nc2cccc(NC(=O)c3ccc(C)c([N+](=O)[O-])c3)n2)cc1[N+](=O)[O-] | 2 | i | -5 | i | 2 | -2 | / | /
COc1ccc2c(c1)c(C(=O)N/N=C/c1ccccc1Cl)c(C)n2C | 0 | i | 3 | i | -12 | -1 | / | /
O=C(N/N=C(\c1ccccc1)c1cccnc1)c1ccc(O)cc1 | 0 | i | 14 | i | 3 | 4 | / | /
CC(C)OCCCNc1ncnc2c1[nH]c1ccccc12 | -2 | i | 66* | i | 39 | -7 | -34 | 37
CCOC(=O)c1c(CN2CCN(CCO)CC2)n(-c2ccccc2)c2cc(Br)c(O)cc12 | 3 | i | 43* | i | 12 | 2 | 2 | -4
COCCCNC(=O)C[C@H]1C[C@@]2(C(=O)OC)C(=C[C@H](C(C)(C)C)O[C@@H]2C)N(Cc2cccc3ccccc23)C1=O | / | / | 1 | / | / | / | / | /
COC(=O)[C@]12C[C@H](CC(=O)N3CCOCC3)C(=O)N(Cc3ccc4c(c3)OCO4)C1=C[C@H](C(C)C)O[C@@H]2C1CC1 | / | / | 6 | / | / | / | / | /
CSCCCNc1nc(C)nc2c1nnn2Cc1ccccc1 | / | / | -2 | / | / | / | / | /
CN(C)Cc1nc2ccccc2c(=O)n1Cc1nc(-c2cc3ccccc3o2)cs1 | -4 | i | 14 | i | -2 | -2 | / | /
O=C(N/N=C1\CCSc2ccc(F)cc21)c1cccnc1 | 3 | i | -12 | i | -1 | 5 | / | /
O=C(Nc1cccnc1)c1ccc(CN2CCc3ccccc3C2)cc1 | 5 | i | 42* | i | -2 | 0 | -14 | 10
Cc1cc(C(=O)COC(=O)C2=COCCO2)c(C)n1-c1ccccc1 | / | / | 65* | / | 1 | -5 | 16* | 74*
SMILES | NR2E3 ag-1 | CHT PAM | COUP-TFII inh | CHT inh | NR2E3 ag-2 | GalR3 antagonist | VP16 Luc counter | NR2F2 inh conf
Cc1cc(C)n(-c2nc(Nc3ccccc3C)nc(-n3nc(C)cc3C)n2)n1 | 0 | i | 6 | i | / | -5 | / | /
COC(=O)C[C@@H]1CC[C@H]2[C@@H](COc3ccc(NC(=O)c4ccc(C(F)(F)F)cc4)cc3C(=O)N2C)O1 | / | / | -9 | / | / | / | / | /
N=c1ccn(Cc2ccc(Cl)c(Cl)c2)cc1 | 1 | i | 49* | i | 16 | 1 | -6 | 12
COC(=O)c1cc(NC(=O)NC2CCCCN(Cc3cccc(Cl)c3)C2=O)cc(C(=O)OC)c1 (stereo not given) | / | / | -17 | / | / | / | / | /
COc1ccc(NC(=O)c2cc(CC(C)C)nc3ccccc23)cc1 | -1 | i | 42* | i | 21 | -1 | -6 | 22
Cc1noc(C)c1COc1ccccc1C(=O)N(C)Cc1ccc(C(C)(C)C)cc1 | 3 | / | 41* | / | 47 | -3 | -5 | 15
Cc1cc(C(=O)COC(=O)c2ccccc2NCCO)c(C)n1CC1CCCO1 (stereo not given) | 1 | i | 44* | i | 13 | -2 | -98 | -7
O=C(Nc1ccc(Oc2ccccc2)cc1)c1cnc2n(c1=O)CCS2 | -2 | i | 43* | i | 20 | 9 | -58 | 38*
CCCOc1ccc(C(=O)Nc2ccc(S(=O)(=O)NC3=NCCCCC3)cc2)cc1 | -1 | i | 43* | i | 9 | -4 | -3 | 10
CCCCNc1c2c(nc3c(-c4ccccc4)c(C)nn13)CCC2 | -2 | i | -11 | i | -4 | -4 | / | /
Cc1nn(C)c(C)c1NC(=O)COc1ccc(F)cc1Br | / | / | 22 | / | -9 | -4 | / | /
O=C(OCc1cn(Cc2cc(F)cc(F)c2)nn1)N1CCOCC1 | / | / | -7 | / | / | / | / | /
